Assay results: ChEMBL document CHEMBL3286298 (Eur J Med Chem, 2014)

Tests used:
[1] = Chemical stability of compound in phosphate buffer assessed as half life at pH 2.21 by HPLC analysis; format: physicochemical
Procedure, shortened: (§1)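 Methanol solution of compound mixed into 4 ml phosphate buffer (pH 2.21, 5.86, 7.33 or 7.88), held at 37 °C; samples taken at 0, 1, 3, 6, 12, 24 h and analysed by reverse-phase HPLC (methanol/water 70:30, pH 2.86, UV 219 nm). Pseudo-first-order Kdisapp from linear regression of ln peak area against time in hours; t1/2 derived from it.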

Brain [2] = assay: Drug uptake in Kunming mouse brain […] iv ibuprofen administered as single dose by HPLC analysis relative to ibuprofen; format: ADME, organism-based; settings: in vivo
[3] = Chemical stability of compound in phosphate buffer assessed as half life at pH 7.88 by HPLC analysis; format: physicochemical; procedure, shortened: as §1
[4] = Metabolic stability in mouse plasma assessed as compound half life by HPLC analysis; format: ADME, cell-free
Procedure, shortened: (§2)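 Incubation in mouse plasma extract or brain homogenate at 37 °C; remaining compound measured by HPLC (UV 219 nm). Pseudo-first-order Kdisapp from linear regression of ln peak area against time in minutes; half-life derived from it.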

[5] = Chemical stability of compound in phosphate buffer assessed as first order rate constant of disappearance of drug at pH 7.33 by HPLC analysis; format: physicochemical; procedure, shortened: as §1
[6] = Metabolic stability in mouse brain assessed as compound half life by HPLC analysis; format: ADME, tissue-based; procedure, shortened: as §2
Brain [7] = assay: AUC (0 to t) in Kunming mouse brain […] iv ibuprofen administered as single dose by HPLC analysis; format: ADME, organism-based; settings: in vivo
Brain [8] = assay: Drug uptake in Kunming mouse brain assessed as concentration efficiency […] iv ibuprofen administered as single dose by HPLC analysis relative to ibuprofen; format: ADME, organism-based; settings: in vivo
[9] = Chemical stability of compound in phosphate buffer assessed as half life at pH 7.33 by HPLC analysis; format: physicochemical; procedure, shortened: as §1
Brain [10] = assay: Metabolic stability in mouse brain assessed as first order rate constant of disappearance of drug by HPLC analysis; format: ADME, tissue-based; procedure, shortened: as §2
[11] = Chemical stability of compound in phosphate buffer assessed as first order rate constant of disappearance of drug at pH 2.21 by HPLC analysis; format: physicochemical; procedure, shortened: as §1
[12] = Metabolic stability in mouse plasma assessed as first order rate constant of disappearance of drug by HPLC analysis; format: ADME, cell-free; procedure, shortened: as §2
[13] = Chemical stability of compound in phosphate buffer assessed as half life at pH 5.86 by HPLC analysis; format: physicochemical; procedure, shortened: as §1
[14] = Chemical stability of compound in phosphate buffer assessed as first order rate constant of disappearance of drug at pH 7.88 by HPLC analysis; format: physicochemical; procedure, shortened: as §1
[15] = Chemical stability of compound in phosphate buffer assessed as first order rate constant of disappearance of drug at pH 5.86 by HPLC analysis; format: physicochemical; procedure, shortened: as §1
[16] = Mean residence time in Kunming mouse blood at 48 mmol/g, iv administered as single dose by HPLC analysis; format: ADME, organism-based
Brain [17] = assay: AUC (0 to t) in Kunming mouse brain at 48 mmol/g, iv administered as single dose by HPLC analysis; format: ADME, organism-based; settings: in vivo
[18] = Cmax in Kunming mouse brain at 48 mmol/g, iv administered as single dose by HPLC analysis; format: ADME, organism-based; design: dose 48 mmol/g, route intravenous
[19] = Tmax in Kunming mouse blood at 48 mmol/g, iv administered as single dose by HPLC analysis; format: ADME, organism-based
[20] = AUC (0 to t) in Kunming mouse blood at 48 mmol/g, iv administered as single dose by HPLC analysis; format: ADME, organism-based
[21] = Cmax in Kunming mouse blood at 48 mmol/g, iv administered as single dose by HPLC analysis; format: ADME, organism-based; design: dose 48 mmol/g, route intravenous
[22] = Tmax in Kunming mouse brain at 48 mmol/g, iv administered as single dose by HPLC analysis; format: ADME, organism-based

| half-life [1] [h] | Ratio (Brain [2]) | half-life [3] [h] | half-life [4] [h] | K [5] [×10⁻² /hr] | half-life [6] [h] | AUCt (Brain [7]) [µg·min/g] | Ratio (Brain [8]) | half-life [9] [h] | K (Brain [10]) [×10⁻² /min] | K [11] [×10⁻² /hr] | k el [12] [s⁻¹] | half-life [13] [h] | K [14] [×10⁻² /hr] | K [15] [×10⁻² /hr] | Structure (SMILES) | other results |
| --- | --- | --- | --- | --- | --- | --- | --- | --- | --- | --- | --- | --- | --- | --- | --- | --- |
| 40.1 | 2.03 | 8.2 | 0.777 | 4.67 | 0.335 | 3767.9842 | 2.619 | 14.8 | 3.46 | 1.73 | 0.000248 | 18.4 | 8.42 | 3.76 | CC(C)Cc1ccc(C(C)C(=O)OCC(O)C2OC(=O)C(O)=C2O)cc1 (configuration not stated) |  |
| 43 | 2.254 | 9.7 | 0.857 | 4.3 | 0.278 | 4183.3895 | 4.194 | 16.1 | 4.16 | 1.61 | 0.000225 | 20.6 | 7.15 | 3.36 | CC(C)Cc1ccc(C(C)C(=O)OC(CO)C2OC(=O)C(O)=C2O)cc1 (configuration not stated) |  |
| 39.5 | 3.516 | 8.1 | 0.737 | 5.58 | 0.465 | 6526.7422 | 4.965 | 12.4 | 2.48 | 1.76 | 0.000262 | 18.9 | 8.65 | 3.66 | CC(C)Cc1ccc(C(C)C(=O)OCC(OC(=O)C(C)c2ccc(CC(C)C)cc2)C2OC(=O)C(O)=C2O)cc1 (configuration not stated) |  |
| 53.9 | 4.072 | 10.1 | 0.463 | 4.27 | 0.212 | 7557.692 | 7.461 | 16.2 | 5.46 | 1.29 | 0.000307 | 23.9 | 6.87 | 2.89 | C/C(=C(\CCOC(=O)C(C)c1ccc(CC(C)C)cc1)SSCc1ccccc1)N(C=O)CC(=O)OCC(OC(=O)C(C)c1ccc(CC(C)C)cc1)C1OC(=O)C(O)=C1O (configuration not stated) |  |
|  |  |  |  |  |  |  |  |  |  |  |  |  |  |  | CC(C)Cc1ccc(C(C)C(=O)O)cc1 (configuration not stated) [IBUPROFEN] | MRT [16]: 78.9 h; AUCt (Brain [17]): 1856.215 µg·min/g; Cmax [18]: 10700 ng/g; Tmax [19]: 6.67 min; AUC(0-t) [20]: 56800 ng·h/mL; Cmax [21]: 28400 ng/mL; Tmax [22]: 0.417 h |
